Data: ChEMBL document CHEMBL3779834, “Prenylated Acylphloroglucinols with Leishmanicidal Activity from the Fern Elaphoglossum lindbergii” (J Nat Prod, 2016)
pIC50: −log10 of the molar value.

Legend:
Leishmania amazonensis = assay: Leshmanicidal activity against promastigote stage of Leishmania amazonensis clone 1 AML MHOM/BR/76/LTB-012 after 72 hrs by XTT-based microplate reader analysis; assay type: functional, organism-based; settings: clone 1 AML MHOM/BR/76/LTB-012, 72 h
Procedure, shortened: (§1)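 Log-phase promastigotes, grown at 26 °C in Schneider's insect medium (pH 6.8) with 10% heat-inactivated FBS, seeded at 1 × 10^6 parasites/mL. Test substances in DMSO at 0.75−100 μg/mL, 72 h at 26 °C. XTT (1 mg/mL) with PMS (0.06 mg/mL) added, further 4 h at 26 °C, OD read at 450 nm. DMSO 1% negative, amphotericin B 0.5 μg/mL positive control. IC50 = 50% viability decrease, mean ± standard error.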

Leishmania braziliensis = assay: Leshmanicidal activity against promastigote stage of Leishmania braziliensis strand M2904 C192 RJA after 72 hrs by XTT-based microplate reader analysis; assay type: functional, organism-based; procedure, shortened: as §1

SMILES | pIC50 (Leishmania amazonensis) | pIC50 (Leishmania braziliensis) | IC50 (Leishmania amazonensis) [µg/mL] | IC50 (Leishmania braziliensis) [µg/mL]
CCCCCC(=O)C1=C(O)[C@@](C)(CC=C(C)C)C(O)=C(Cc2c(O)c(CC=C(C)C)c(OC)c(C(=O)CCCCC)c2O)C1=O | 3.82 | 4.18 |  | 
CCCC(=O)C1=C(O)[C@@](C)(CC=C(C)C)C(O)=C(Cc2c(O)c3c(c(C(=O)CCC)c2O)OC(C)(C)C=C3)C1=O | 4.79 | 4.87 |  | 
CCCCCC(=O)C1=C(O)[C@@](C)(CC=C(C)C)C(O)=C(Cc2c(O)c3c(c(C(=O)CCC)c2O)OC(C)(C)C=C3)C1=O | 4.28 | 4.52 |  | 
CCCCCC(=O)C1=C(O)[C@@](C)(CC=C(C)C)C(O)=C(Cc2c(O)c(CC3=C(O)[C@](C)(CC=C(C)C)C(O)=C(C(=O)CCCCC)C3=O)c(O)c(C(=O)CCC)c2O)C1=O |  |  | > 100 | > 100
CCCCCC(=O)c1c(O)c(CC2=C(O)[C@](C)(CC=C(C)C)C(O)=C(C(=O)CCC)C2=O)c(O)c(CC2=C(O)[C@](C)(CC=C(C)C)C(O)=C(C(=O)CCC)C2=O)c1O |  | 4.06 | > 100 | 
C[C@@H]1[C@H](O)[C@@H](C)/C=C/C=C/C=C/C=C/C=C/C=C/C=C/[C@H](O[C@@H]2O[C@H](C)[C@@H](O)[C@H](N)[C@@H]2O)C[C@@H]2O[C@](O)(C[C@@H](O)C[C@@H](O)[C@H](O)CC[C@@H](O)C[C@@H](O)CC(=O)O[C@H]1C)C[C@H](O)[C@H]2C(=O)O [AMPHOTERICIN B] | 6.96 | 6.92 |  | 
